Assay results published in ChEMBL document CHEMBL2163267, “Novel N-linked aminopiperidine inhibitors of bacterial topoisomerase type II with reduced pK(a): antibacterial agents with an improved safety profile” (J Med Chem, 2012).
In brackets after ≈: the same amount, converted by molar mass.

Experiments:
Streptococcus pneumoniae = assay: Antibacterial activity against penicillin-susceptible Streptococcus pneumoniae D39 after 18 to 24 hrs by CLSI broth microdilution method; format: functional
Escherichia coli = assay: Antibacterial activity against Escherichia coli W3110 after 18 to 24 hrs by CLSI broth microdilution method; format: functional
Staphylococcus aureus = assay: Antibacterial activity against methicillin-susceptible Staphylococcus aureus after 18 to 24 hrs by CLSI broth microdilution method; format: functional
Pseudomonas aeruginosa = assay: Antibacterial activity against Pseudomonas aeruginosa PAO1 after 18 to 24 hrs by CLSI broth microdilution method; format: functional
[1] = Octanol-phosphate buffer partition coefficient, log D of the compound at pH 7.4 by shake flask method; format: physicochemical
Summary of the method: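 Shake-flask partition between n-octanol and 10 mM phosphate buffer at pH 7.4. Shaken 1 h at 1200 rpm to reach equilibrium. Phases analysed by LC/UV, with MS for mass confirmation.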

[2] = Dissociation constant, pKa of the compound by pH metric assay; format: physicochemical
Summary of the method: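 pH-metric titration on an automated titrator, run in triplicate. Accuracy about 0.02 log units.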

[3] = molecular target: Voltage-gated inwardly rectifying potassium channel KCNH2 (Homo sapiens, UniProt Q12809); assay: Inhibition of human ERG by Ionworks assay
Voltage-gated inwardly rectifying potassium channel KCNH2, sequence (Q12809 whole entry): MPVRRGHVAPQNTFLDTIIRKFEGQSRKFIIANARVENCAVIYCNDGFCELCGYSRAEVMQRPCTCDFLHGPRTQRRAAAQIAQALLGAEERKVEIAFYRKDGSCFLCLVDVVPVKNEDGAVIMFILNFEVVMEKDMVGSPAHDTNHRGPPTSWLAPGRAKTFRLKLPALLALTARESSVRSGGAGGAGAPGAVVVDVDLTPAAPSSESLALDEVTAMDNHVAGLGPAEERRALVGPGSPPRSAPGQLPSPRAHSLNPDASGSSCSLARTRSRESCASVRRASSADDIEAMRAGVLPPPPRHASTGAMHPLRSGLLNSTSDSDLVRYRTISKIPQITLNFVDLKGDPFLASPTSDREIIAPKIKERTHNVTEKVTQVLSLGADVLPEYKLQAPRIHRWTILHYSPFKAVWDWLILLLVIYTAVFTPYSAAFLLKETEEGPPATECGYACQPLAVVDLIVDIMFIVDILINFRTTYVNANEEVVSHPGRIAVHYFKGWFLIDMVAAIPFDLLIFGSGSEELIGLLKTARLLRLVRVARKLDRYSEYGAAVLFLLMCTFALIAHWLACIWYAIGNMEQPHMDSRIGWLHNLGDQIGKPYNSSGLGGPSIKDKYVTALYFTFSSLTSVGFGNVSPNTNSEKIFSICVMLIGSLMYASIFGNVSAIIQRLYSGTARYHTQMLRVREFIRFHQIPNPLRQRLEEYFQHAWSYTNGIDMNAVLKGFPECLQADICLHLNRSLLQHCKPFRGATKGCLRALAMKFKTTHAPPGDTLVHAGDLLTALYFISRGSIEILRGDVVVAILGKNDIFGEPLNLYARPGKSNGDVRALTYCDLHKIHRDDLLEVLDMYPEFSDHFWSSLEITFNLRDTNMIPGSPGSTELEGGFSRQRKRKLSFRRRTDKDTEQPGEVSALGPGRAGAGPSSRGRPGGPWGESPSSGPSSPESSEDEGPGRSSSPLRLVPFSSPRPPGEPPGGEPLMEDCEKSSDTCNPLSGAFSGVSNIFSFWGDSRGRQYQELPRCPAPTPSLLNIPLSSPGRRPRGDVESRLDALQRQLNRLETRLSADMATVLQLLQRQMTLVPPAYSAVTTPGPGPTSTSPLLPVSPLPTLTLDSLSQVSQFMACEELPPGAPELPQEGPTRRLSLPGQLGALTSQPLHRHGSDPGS

[4] = Inhibition of Escherichia coli DNA topoisomerase 4 subunit ParC/DNA topoisomerase 4 subunit ParE ATPase activity after 24 hrs by malachite green staining-based colorimetric assay
[5] = Fraction unbound in human plasma at 10 uM by equilibrium dialysis method; format: ADME, cell-free
Summary of the method: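 Equilibrium dialysis. Compound at 10 μM in the plasma (donor) chamber against phosphate buffer, rotated at 37 °C for 16 h. Drug in the plasma and buffer samples quantified by LC-MS/MS after methanol protein precipitation with internal standard. Standard curve 10 nM to 10 μM.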

Row | Structure (SMILES) | MIC (Streptococcus pneumoniae) [µg/mL] | MIC (Escherichia coli) [µg/mL] | MIC (Staphylococcus aureus) [µg/mL] | MIC (Pseudomonas aeruginosa) [µg/mL] | logD [1] | pKa [2] | IC50 [3] [nM] | IC50 [4] [nM] | fraction unbound at 10 µM [5]
1 | COc1ccc2ncc(=O)n(CCN3CC[C@H](NCc4ccc5c(n4)NC(=O)CO5)[C@H](F)C3)c2c1 | 0.13 (≈ 0.269 µM) | 0.5 (≈ 1.04 µM) | 0.03 (≈ 0.0622 µM) | 8 (≈ 16.6 µM) |  |  |  |  | 
2 | N#Cc1ccc2ccc(=O)n(CCN3CC[C@H](NCc4cc5c(cn4)OCCO5)[C@H](O)C3)c2c1 |  | 1 (≈ 2.17 µM) | 0.06 (≈ 0.13 µM) | > 8 | 0.46 | 8 | 156000 | 25 | 0.19
3 | N#Cc1ccc2ccc(=O)n(CCN3CC[C@@H](NCc4cc5c(cn4)OCCO5)[C@@H](O)C3)c2c1 |  | 1 (≈ 2.17 µM) | 0.06 (≈ 0.13 µM) | > 8 | 0.45 |  | 117000 | 41 | 0.24
4 | N#Cc1ccc2ccc(=O)n(CCN3CC[C@H](NCc4ccc5c(n4)NC(=O)CO5)[C@H](O)C3)c2c1 |  | 0.5 (≈ 1.05 µM) | 0.25 (≈ 0.527 µM) | 2 (≈ 4.21 µM) | 0.11 |  |  | 17 | 0.21
5 | N#Cc1ccc2ccc(=O)n(CCN3CC[C@@H](NCc4ccc5c(n4)NC(=O)CO5)[C@@H](O)C3)c2c1 |  | 0.5 (≈ 1.05 µM) | 0.5 (≈ 1.05 µM) | 2 (≈ 4.21 µM) | 0.1 |  |  | 15 | 0.18
6 | COc1ccc2ncc(=O)n(CCN3CC[C@H](NCc4cc5c(cn4)OCCO5)[C@H](O)C3)c2c1 |  | 0.5 (≈ 1.07 µM) | 0.03 (≈ 0.0642 µM) | 8 (≈ 17.1 µM) |  |  |  | 5 | 0.19
7 | COc1ccc2ncc(=O)n(CCN3CC[C@@H](NCc4cc5c(cn4)OCCO5)[C@@H](O)C3)c2c1 |  | 1 (≈ 2.14 µM) | 0.06 (≈ 0.128 µM) | > 8 |  | 7.97 |  | 6 | 0.14
8 | COc1ccc2ncc(=O)n(CCN3CC[C@H](NCc4ccc5c(n4)NC(=O)CO5)[C@H](O)C3)c2c1 |  | 0.25 (≈ 0.52 µM) | 0.06 (≈ 0.125 µM) | 2 (≈ 4.16 µM) | 0.39 |  | 172000 | 17 | 0.14
9 | COc1ccc2ncc(=O)n(CCN3CC[C@@H](NCc4ccc5c(n4)NC(=O)CO5)[C@@H](O)C3)c2c1 |  | 0.25 (≈ 0.52 µM) | 0.13 (≈ 0.271 µM) | 2 (≈ 4.16 µM) | 0.37 |  | 152000 | 23 | 0.05
10 | CO[C@H]1CN(CCn2c(=O)ccc3ccc(C#N)cc32)CC[C@H]1NCc1cc2c(cn1)OCCO2 | 0.13 (≈ 0.273 µM) | 4 (≈ 8.41 µM) | 0.13 (≈ 0.273 µM) | > 8 | 0.63 | 7.99 | 174000 | 55 | 0.54
11 | CO[C@H]1CN(CCn2c(=O)ccc3ccc(C#N)cc32)CC[C@H]1NCc1ccc2c(n1)NC(=O)CO2 | 0.5 (≈ 1.02 µM) | 1 (≈ 2.05 µM) | 0.13 (≈ 0.266 µM) | 8 (≈ 16.4 µM) | 0.32 |  |  | 28 | 0.5
12 | COc1ccc2ncc(=O)n(CCN3CC[C@@H](NCc4cc5c(cn4)OCCO5)[C@@H](OC)C3)c2c1 | 0.13 (≈ 0.27 µM) | 4 (≈ 8.31 µM) | 0.06 (≈ 0.125 µM) | > 8 | 0.9 | 8.01 | 75000 | 76 | 0.33
